This note sets out measurements from the array DNA melting data of Ke et al. (doi:10.1101/2024.01.08.574731).

A short description of data set [1]: folding enthalpy; higher = less favourable; fluorescence melt of hairpins on a sequencing array, two-state fit. To be noted: sodium 0.088 M. In short, it runs like this:
(§1)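 Two-state fits, bootstrapped, provided melting temperature and folding enthalpy from Cy3 fluorescence normalised to pre-quench Cy3 and to control constructs. Library hairpins with annealed Cy3 and quencher oligos were imaged on a sequenced MiSeq flow cell in 50 mM Na-HEPES pH 8.0, 25 mM NaCl, at 2.5 °C intervals up to 60 °C. Four replicates were combined with inverse-variance weighting. A 9.35 °C upward shift was applied to fitted temperatures to match UV melts.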

The nature of data set [2]: melting temperature; fluorescence melt of hairpins on a sequencing array, two-state fit, raised by 9.35 °C to match UV melts. Particulars: sodium 0.088 M. In short, it runs like this: as §1

For the sequence AAAGGGAAACCTTT (((((....))))), in data set [1], the folding enthalpy was -10 kcal/mol. In addition, the Tm in data set [2] amounted to 32.2 °C.
The matching figures for AACGAGAAATCGTT (((((....))))): -16.9 kcal/mol and 38.5 °C.
AAGATGAAAATCTT (((((....))))): the folding enthalpy in data set [1] was -8.93 kcal/mol. Also, the Tm in data set [2] came to 28.4 °C.
With AATGGGAAACCATT (((((....))))), in data set [1], the folding enthalpy was -14.1 kcal/mol. Besides, the Tm in data set [2] stood at 37.7 °C.
Take ACAGGGAAACCTGT (((((....))))): the folding enthalpy in data set [1] is -18.8 kcal/mol. The Tm in data set [2] was 48.3 °C.
For ACAGTGAAAACTGT (((((....))))), in that order: -19.2 kcal/mol and 45.7 °C.
For ACATCGAAAGATGT (((((....))))), in that order: -19.6 kcal/mol and 52.6 °C.
On to ACCAAGAAATTGGT (((((....))))), for which the folding enthalpy in data set [1] was -13.7 kcal/mol. Also, the Tm in data set [2] came to 37.5 °C.
Consider ACCATGAAAATGGT (((((....))))), for which the folding enthalpy in data set [1] is -20.3 kcal/mol. Moreover, in data set [2], the Tm came to 46.6 °C.
The matching figures for ACCGGGAAACCGGT (((((....))))): -16.6 kcal/mol and 66.5 °C.
The matching figures for ACCTTGAAAAAGGT (((((....))))): -13.4 kcal/mol and 47.3 °C.
For ACGAGGAAACTCGT (((((....))))), in that order: -26 kcal/mol and 50.3 °C.
With ACGCAGAAATGCGT (((((....))))), the folding enthalpy in data set [1] was -21.7 kcal/mol. For the same sequence, the Tm in data set [2] was found to be 55.7 °C.
The matching figures for ACTACGAAAGTAGT (((((....))))): -18.7 kcal/mol and 50.9 °C.
ACTCGGAAACGAGT (((((....))))): the folding enthalpy in data set [1] is -20.8 kcal/mol. Further, in data set [2], the Tm was 52.3 °C.
As for ACTTTGAAAAAAGT (((((....))))), in data set [1], the folding enthalpy is -8.08 kcal/mol. In addition, the Tm in data set [2] was found to be 30.6 °C.
For the sequence AGAAACAGAAATGGTTCT ((((.((....)).)))), the folding enthalpy in data set [1] is -22.8 kcal/mol. Besides, the Tm in data set [2] is 33.1 °C.
In the case of AGAAACCGAAAGGCTTCT ((((.((....)).)))), the folding enthalpy in data set [1] is -28.4 kcal/mol. For the same sequence, the Tm in data set [2] is 40.9 °C.
For AGAAGGAAACTTCT (((((....))))), in that order: -13.6 kcal/mol and 30.7 °C.
Regarding AGCAGGAAACTGCT (((((....))))), in data set [1], the folding enthalpy is -22.8 kcal/mol. Moreover, the Tm in data set [2] was found to be 52.7 °C.
For AGCCTGAAAAGGCT (((((....))))), the folding enthalpy in data set [1] was -18.2 kcal/mol. Further, the Tm in data set [2] was 66.1 °C.
For AGGAAGAAATTCCT (((((....))))), in that order: -11.9 kcal/mol and 28.9 °C.
For ATAGGGAAACCTAT (((((....))))), in that order: -11.2 kcal/mol and 32.4 °C.
For the sequence ATAGTGAAAACTAT (((((....))))), the folding enthalpy in data set [1] is -12.8 kcal/mol. In data set [2], the Tm was 30.4 °C.
The matching figures for ATATCGAAAGATAT (((((....))))): -15.8 kcal/mol and 42.2 °C.
The matching figures for ATATGGAAACATAT (((((....))))): -11.4 kcal/mol and 27.6 °C.
The matching figures for ATCCCGAAAGGGAT (((((....))))): -29.1 kcal/mol and 60.9 °C.
With ATCTGGAAACAGAT (((((....))))), the folding enthalpy in data set [1] is -18.3 kcal/mol. Besides, the Tm in data set [2] is 39.1 °C.
The matching figures for ATCTTGAAAAAGAT (((((....))))): -9.95 kcal/mol and 32.9 °C.
The matching figures for ATGCGGAAACGCAT (((((....))))): -17.1 kcal/mol and 57.7 °C.
In the case of ATGTAGAAATACAT (((((....))))), the folding enthalpy in data set [1] was -7.12 kcal/mol. The Tm in data set [2] amounted to 28.2 °C.
The matching figures for ATTCGGAAACGAAT (((((....))))): -18.4 kcal/mol and 44.8 °C.
On to ATTCTGAAAAGAAT (((((....))))), for which the folding enthalpy in data set [1] was -12.6 kcal/mol. Besides, in data set [2], the Tm was determined as 32.2 °C.
For ATTGCGAAAGCAAT (((((....))))), in that order: -17.5 kcal/mol and 57.6 °C.
In the case of ATTGTGAAAACAAT (((((....))))), the folding enthalpy in data set [1] is -14.9 kcal/mol. In addition, the Tm in data set [2] came out at 39 °C.
For ATTTCGAAAGAAAT (((((....))))), in that order: -16 kcal/mol and 42.1 °C.
For the sequence CAACAGAAATGTTG (((((....))))), the folding enthalpy in data set [1] is -22.1 kcal/mol. In data set [2], the Tm worked out at 40.8 °C.
Take CAACCAGAAATGGTTG ((((((....)))))): the folding enthalpy in data set [1] was -29.4 kcal/mol. Further, the Tm in data set [2] was 53.1 °C.
Consider CAACTGAAAAGTTG (((((....))))), for which the folding enthalpy in data set [1] was -22.1 kcal/mol. Besides, in data set [2], the Tm came to 46.2 °C.
For CAAGAGAAATCTTG (((((....))))), in that order: -10.5 kcal/mol and 31.7 °C.
Regarding CAATCAGAAATGGTTG (((.((....)).))), the folding enthalpy in data set [1] is -13.9 kcal/mol. In data set [2], the Tm came out at 29.3 °C.
In the case of CAATCGAAAGATTG (((((....))))), in data set [1], the folding enthalpy is -22.6 kcal/mol. For the same sequence, in data set [2], the Tm came to 51.3 °C.
As to CACAAGAAATTGTG (((((....))))), in data set [1], the folding enthalpy is -21.7 kcal/mol. Moreover, the Tm in data set [2] stood at 37.6 °C.
For the sequence CAGGTGAAAACCTG (((((....))))), the folding enthalpy in data set [1] is -24.5 kcal/mol. For the same sequence, in data set [2], the Tm came to 53 °C.
For CATCCGAAAGGATG (((((....))))), in that order: -25.8 kcal/mol and 63.1 °C.
Regarding CATGAGAAATCATG (((((....))))), the folding enthalpy in data set [1] was -13.9 kcal/mol. Besides, the Tm in data set [2] came out at 43.9 °C.
Turning to CCCAAGAAATTGGG (((((....))))), the folding enthalpy in data set [1] was -17.3 kcal/mol. Moreover, the Tm in data set [2] came out at 45.3 °C.
For CCCGAGAAATCGGG (((((....))))), in that order: -19.6 kcal/mol and 54.2 °C.
The matching figures for CCGTTGAAAAACGG (((((....))))): -19.9 kcal/mol and 54.3 °C.
In the case of CCTAGGAAACTAGG (((((....))))), the folding enthalpy in data set [1] is -25.4 kcal/mol. The Tm in data set [2] was 41.2 °C.
Take CCTCAGAAATGAGG (((((....))))): the folding enthalpy in data set [1] was -19.7 kcal/mol. For the same sequence, the Tm in data set [2] came to 45.2 °C.
Consider CCTTAGAAATAAGG (((((....))))), for which the folding enthalpy in data set [1] is -10.5 kcal/mol. Further, in data set [2], the Tm was 28.6 °C.
Consider CCTTCGAAAGAAGG (((((....))))), for which, in data set [1], the folding enthalpy was -20.7 kcal/mol. For the same sequence, the Tm in data set [2] stood at 55.2 °C.
With CCTTTGAAAAAAGG (((((....))))), the folding enthalpy in data set [1] is -12.2 kcal/mol. For the same sequence, the Tm in data set [2] worked out at 39.7 °C.
Turning to CGAACGAAAGTTCG (((((....))))), the folding enthalpy in data set [1] is -29.2 kcal/mol. For the same sequence, the Tm in data set [2] turned out to be 68.7 °C.
Take CGAACGGAAACGTCGTCG ((((((....)))..))): the folding enthalpy in data set [1] is -18.3 kcal/mol. Also, in data set [2], the Tm was found to be 47.1 °C.
For CGAACGGAAACGTGGTCG ((((((....)))..))), in that order: -12.7 kcal/mol and 32.7 °C.
The matching figures for CGAACGGAAACGTTATCG ((((((....)))..))): -14.6 kcal/mol and 28.8 °C.
The matching figures for CGAAGCCGGAAACGGTCG (((..(((....)))))): -12.6 kcal/mol and 37.8 °C.
Consider CGAAGCGGAAACGCATCG (((.(((....))).))), for which the folding enthalpy in data set [1] is -27.5 kcal/mol. The Tm in data set [2] came out at 51.5 °C.
For the sequence CGAAGCGGAAACGCCTCG (((.(((....))).))), the folding enthalpy in data set [1] was -23.8 kcal/mol. Besides, in data set [2], the Tm was determined as 47.3 °C.
With CGAATCGGAAACGAGTCG (((.(((....))).))), the folding enthalpy in data set [1] is -40.2 kcal/mol. The Tm in data set [2] came to 51.3 °C.
For CGAATGAAAATTCG (((((....))))), in that order: -22.5 kcal/mol and 48.1 °C.
For CGACCCGGAAACGGTCG (((.(((....)))))), in that order: -30.1 kcal/mol and 52.5 °C.
For CGACCCGGAAACGGTTCG (((.(((....))).))), in that order: -39.8 kcal/mol and 48.6 °C.
In the case of CGACCGGAAACGGCCTCG ((((((....)))..))), in data set [1], the folding enthalpy is -11.9 kcal/mol. For the same sequence, the Tm in data set [2] was found to be 30.2 °C.
CGACCGGAAACGGGCTCG ((((((....)))..))): the folding enthalpy in data set [1] was -12.1 kcal/mol. The Tm in data set [2] turned out to be 35.8 °C.
For CGACCGGAAACGGTTTCG ((((((....)))..))), in that order: -10.3 kcal/mol and 33.5 °C.
The matching figures for CGACGCCGGAAACGGTCG (((..(((....)))))): -18.3 kcal/mol and 44.3 °C.
As for CGACGCGGAAACGCATCG (((.(((....))).))), the folding enthalpy in data set [1] was -28 kcal/mol. Also, the Tm in data set [2] came out at 49.1 °C.
For CGACGCGGAAACGCTCG (((.(((....)))))), in that order: -21.8 kcal/mol and 49.3 °C.
For CGACGTCGGAAACGATCG (((..(((....)))))), in that order: -11.2 kcal/mol and 37 °C.
Take CGACTCGGAAACGACTCG (((.(((....))).))): the folding enthalpy in data set [1] was -30.6 kcal/mol. In data set [2], the Tm came to 34.2 °C.
On to CGAGAGAAATCTCG (((((....))))), for which the folding enthalpy in data set [1] is -23.9 kcal/mol. In addition, the Tm in data set [2] was 47.5 °C.
For CGAGCCGGAAACGGATCG (((.(((....))).))), in that order: -41.2 kcal/mol and 61.7 °C.
The matching figures for CGAGCGGAAACGCCATCG ((((((....)))..))): -12.5 kcal/mol and 31.9 °C.
The matching figures for CGAGCGGAAACGCGTCG ((((((....))).))): -13.2 kcal/mol and 53.6 °C.
